In ChEMBL document CHEMBL1671683, “Activity of linezolid in an in vitro pharmacokinetic-pharmacodynamic model using different dosages and Staphylococcus aureus and Enterococcus faecalis strains with and without a hypermutator phenotype” (Antimicrob Agents Chemother, 2010):

What was measured:
[1] = test system: Enterococcus faecalis; test: AUBC (0 to 24 hrs) in Enterococcus faecalis Ef1497 MutM3 in two-compartment pharmacokinetic/pharmacodynamic model at 600 mg, bid administered as 0.5 hr infusion for 2 days; format: functional
How it was run: (§1)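 Hollow-fibre two-compartment model in cation-adjusted, protein-free MH broth at 37°C. Human total-plasma linezolid profile simulated as 0.5-h infusion every 12 h for 48 h. Concentrated 18-h culture injected into the peripheral compartment 3 h before first sample, giving about 10^8 (E. faecalis) or 10^9 (S. aureus) CFU/ml. Viable counts by dilution plating over 0–24 h. Area indices calculated versus growth control curve. Duplicate runs.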

[2] = test system: Staphylococcus aureus; test: Bactericidal activity against 12.5 hrs peripheral compartment culture samples of Staphylococcus aureus RN4220 in two-compartment pharmacokinetic/pharmacodynamic model assessed as effect on bacterial count at 600 mg, bid administered as 0.5 hr infusion; format: functional
How it was run: (§2)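 An 18-h culture concentrated 50-fold was injected into the peripheral compartment 3 h pre-sampling (~10^8 CFU/ml E. faecalis, 10^9 S. aureus). Counts came from dilution plating (detection limit 2–3 log10 CFU/ml), expressed as Δlog CFU/ml from treatment start. Run in duplicate.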

[3] = test system: Enterococcus faecalis; test: Bactericidal activity against 14 hrs peripheral compartment culture samples of Enterococcus faecalis Ef1497 MutM3 in two-compartment pharmacokinetic/pharmacodynamic model assessed as effect on bacterial count at 200 mg, bid administered as 0.5 hr infusion; format: functional; how it was run: as §2
[4] = Residual concentration at the end of the administration interval in two-compartment pharmacokinetic/pharmacodynamic model at 800 mg, bid administered as 0.5 hr infusion over 24 hrs; format: ADME; conditions: in vivo, iv
[5] = test system: Enterococcus faecalis; test: AUBC (0 to 24 hrs) in Enterococcus faecalis Ef1497 in two-compartment pharmacokinetic/pharmacodynamic model at 600 mg, bid administered as 0.5 hr infusion for 2 days; format: functional; how it was run: as §1
[6] = Mean residence time in two-compartment pharmacokinetic/pharmacodynamic model at 200 mg, bid administered as 0.5 hr infusion over 24 hrs; format: ADME, organism-based; conditions: in vivo, iv
[7] = test system: Enterococcus faecalis; test: Bactericidal activity against 0.5 hrs peripheral compartment culture samples of Enterococcus faecalis Ef1497 in two-compartment pharmacokinetic/pharmacodynamic model assessed as effect on bacterial count at 800 mg, bid administered as 0.5 hr infusion; format: functional
How it was run: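 Two-compartment hollow-fibre model in cation-adjusted, protein-free MH broth, 37°C. Linezolid given as simulated 0.5-h infusion twice daily. Inoculum grown 18 h, concentrated 50-fold and placed in the peripheral compartment 3 h before t0. Peripheral samples at set times counted by dilution plating. First 10-fold dilution not plated, limiting detection to 2–3 log10 CFU/ml. Δlog CFU/ml taken from t0 count. Duplicates.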

[8] = test system: Enterococcus faecalis; test: Bactericidal activity against 24 hrs peripheral compartment culture samples of Enterococcus faecalis ATCC 29212 in two-compartment pharmacokinetic/pharmacodynamic model assessed as effect on bacterial count at 600 mg, bid administered as 0.5 hr infusion; format: functional; how it was run: as §2
[9] = Cmax in two-compartment pharmacokinetic/pharmacodynamic model at 800 mg, bid administered as 0.5 hr infusion over 24 hrs; format: ADME, organism-based; design: dose 800 mg; conditions: iv
[10] = in vivo; conditions: iv, 800 mg
[11] = Volume of distribution at steady state in two-compartment pharmacokinetic/pharmacodynamic model at 200 mg, bid administered as 0.5 hrs infusion; format: ADME, organism-based; conditions: iv, read-out: Vdss
[12] = Apparent volume of distribution in two-compartment pharmacokinetic/pharmacodynamic model at 200 mg, bid administered as 0.5 hrs infusion; format: ADME, organism-based; conditions: iv
[13] = test system: Enterococcus faecalis; test: T>MIC in Enterococcus faecalis Ef1497 MutM3 in two-compartment pharmacokinetic/pharmacodynamic model at 600 mg, bid administered as 0.5 hr infusion for 2 days; format: functional
[14] = AUC in two-compartment pharmacokinetic/pharmacodynamic model at 800 mg, bid administered as 0.5 hrs infusion; format: ADME; conditions: iv
[15] = test system: Enterococcus faecalis; test: Bactericidal activity against 14 hrs peripheral compartment culture samples of Enterococcus faecalis Ef1497 in two-compartment pharmacokinetic/pharmacodynamic model assessed as effect on bacterial count at 800 mg, bid administered as 0.5 hr infusion; format: functional; how it was run: as §2
[16] = test system: Enterococcus faecalis; test: Bactericidal activity against 13 hrs peripheral compartment culture samples of Enterococcus faecalis Ef1497 in two-compartment pharmacokinetic/pharmacodynamic model assessed as effect on bacterial count at 800 mg, bid administered as 0.5 hr infusion; format: functional; how it was run: as §2
[17] = Total clearance in two-compartment pharmacokinetic/pharmacodynamic model at 800 mg, bid administered as 0.5 hr infusion over 24 hrs; format: ADME, organism-based; conditions: in vivo, iv
[18] = test system: Enterococcus faecalis; test: Bactericidal activity against 12.5 hrs peripheral compartment culture samples of Enterococcus faecalis Ef1497 in two-compartment pharmacokinetic/pharmacodynamic model assessed as effect on bacterial count at 600 mg, bid administered as 0.5 hr infusion; format: functional; how it was run: as §2
[19] = AUC in healthy human at 600 mg, iv, bid administered as 0.5 hr infusion; format: ADME, organism-based; conditions: plasma

CC(=O)NC[C@H]1CN(c2ccc(N3CCOCC3)c(F)c2)C(=O)O1 [LINEZOLID]
AUBC [1]: 217.1 log10CFU/ml.hr | log10CFU/ml [2]: -0.26 | log10CFU/ml [3]: 0.41 | Drug uptake [4]: 1.42 µg/mL | AUBC [5]: 215.6 log10CFU/ml.hr | MRT [6]: 7.95 h | log10CFU/ml [7]: 0.08 | log10CFU/ml [8]: 0.32 | Cmax [9]: 19500 ng/mL | half-life [10]: 5.2 h | Vd [11]: 120 L | Vd [12]: 141 L | fT>MIC [13]: 0% | AUC at 0.5 h [14]: 38200 ng·h/mL | log10CFU/ml [15]: -0.05 | log10CFU/ml [16]: -0.16 | clearance [17]: 228 mL/min | log10CFU/ml [18]: -0.14 | AUC at 0.5 h [19]: 88100 ng·h/mL
